Laboratory results reported in the RNAGym collection of RNA variant scans (doi:10.1002/anie.201605470).

B1: Osa-1-4 twister ribozyme (parent)
chain: CCGCCUAACACUGCCAAUGCCGGUCCCAAGCCCGGAUAAAAGUGGAGGGGGCGG

Variants of: B1
Experiment: self-cleavage, relative activity (ratio to wild type); higher = more cleavage; co-transcriptional
In short: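 The 48 positions downstream of the cleavage site in a 54-nucleotide Oryza sativa twister ribozyme template were synthesised at 97 % wild-type base and 1 % of each other base. The template was transcribed in vitro at 37 °C for 2 h, with self-cleavage allowed during transcription. Reads with or without upstream sequence after deep sequencing marked cleavage status, and relative activity is fraction cleaved normalised to wild type.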

Row | Variant | self-cleavage
1 | G51A U37G | 0.78
2 | G51A U37C | 0.82
3 | G51A U37A | 0.39
4 | C52A G22A | 0.71
5 | C52A G22U | 0.17
6 | C52A G22C | 0.07
7 | G50U G54C | 0.15
8 | G50U G54A | 0.79
9 | G50U G54U | 0.52
10 | C52G G47C | 0.11
11 | C52G G47U | 0.29
12 | C52G G47A | 0.28
13 | C52U G13A | 0.14
14 | C52U G13U | 0.05
15 | C52U G13C | 0.01
16 | C52U G19C | 0.18
17 | C52U G19U | 0.48
18 | C52U G19A | 0.93
19 | G50U U43G | 0.71
20 | G50U U43A | 0.92
21 | G50U U43C | 0.68
22 | G51U U37G | 0.4
23 | G51U U37A | 0.15
24 | G51U U37C | 0.51

Row | Variant | self-cleavage
25 | G50C U18A | 0.95
26 | G50C U18G | 0.75
27 | G50C U18C | 0.95
28 | C52U U24G | 0.03
29 | C52U U24C | 0.56
30 | C52U U24A | 0.33
31 | C52G G53C | 0.24
32 | C52G G53A | 0.57
33 | C52G G53U | 0.44
34 | C52U U18G | 0.86
35 | C52U U18A | 0.97
36 | C52U U18C | 1
37 | G51C U12C | 0.04
38 | G51C U12G | 0.05
39 | G51C U12A | 0.05
40 | C52G G42C | 0.22
41 | C52G G42A | 0.75
42 | C52G G42U | 0.14
43 | C52G G45U | 0.14
44 | C52G G45A | 0.27
45 | C52G G45C | 0.1
46 | C52U G23A | 0.68
47 | C52U G23U | 0.25
48 | C52U G23C | 0.06

Row | Variant | self-cleavage
49 | G50U U24C | 0.28
50 | G50U U24G | 0.02
51 | G50U U24A | 0.13
52 | C52G G49U | 0.13
53 | C52G G49A | 0.2
54 | C52G G49C | 0.07
55 | G51C U37A | 0.08
56 | G51C U37G | 0.18
57 | G51C U37C | 0.14
58 | G50C G53U | 0.11
59 | G50C G53C | 0.06
60 | G50C G53A | 0.11
61 | C52U G54C | 0.94
62 | C52U G54U | 1.03
63 | C52U G54A | 0.98
64 | G51U U24C | 0.05
65 | G51U U24G | 0.02
66 | G51U U24A | 0.05
67 | C52U U43G | 0.88
68 | C52U U43C | 0.62
69 | C52U U43A | 1
70 | C52A G35A | 0.8
71 | C52A G35U | 0.81
72 | C52A G35C | 0.22

Row | Variant | self-cleavage
73 | C52U G50U | 0.98
74 | C52U G50C | 0.57
75 | C52U G50A | 0.97
76 | G51C U24G | 0.02
77 | G51C U24A | 0.04
78 | G51C U24C | 0.04
79 | G50U U12A | 0.82
80 | G50U U12C | 0.62
81 | G50U U12G | 0.47
82 | C52U U12G | 0.78
83 | C52U U12C | 0.65
84 | C52U U12A | 0.99
85 | C52A G51C | 0.43
86 | C52A G51A | 0.9
87 | C52A G51U | 0.48
88 | C52A G47U | 0.21
89 | C52A G47C | 0.1
90 | C52A G47A | 0.22
91 | G51C G53C | 0.04
92 | G51C G53A | 0.07
93 | G51C G53U | 0.06
94 | C52A G30A | 0.04
95 | C52A G30U | 0.04
96 | C52A G30C | 0.06

Row | Variant | self-cleavage
97 | G51A U12C | 0.22
98 | G51A U12A | 0.22
99 | G51A U12G | 0.07
100 | C52G G54U | 0.97
101 | C52G G54C | 0.91
102 | C52G G54A | 0.81
103 | G50U U37C | 1.06
104 | G50U U37G | 1.04
105 | G50U U37A | 0.85
106 | C52A G54C | 0.87
107 | C52A G54A | 0.69
108 | C52A G54U | 0.89
109 | G50C U43A | 0.75
110 | G50C U43G | 0.36
111 | G50C U43C | 0.45
112 | C52G G51U | 0.48
113 | C52G G51A | 0.84
114 | C52G G51C | 0.41
115 | C52U G30C | 0.04
116 | C52U G30U | 0.04
117 | C52U G30A | 0.04
118 | G53A U12A | 0.28
119 | C52U G45C | 0.07
120 | C52U G45U | 0.17

Row | Variant | self-cleavage
121 | C52U G45A | 0.54
122 | G50C U37C | 1.05
123 | G50C U37G | 1.04
124 | G50C U37A | 0.78
125 | G51U G54C | 0.51
126 | G51U G54U | 0.4
127 | G51U G54A | 0.25
128 | C52A G49U | 0.1
129 | C52A G49A | 0.21
130 | C52A G49C | 0.08
131 | C52A G42C | 0.16
132 | C52A G42A | 0.68
133 | C52A G42U | 0.11
134 | C52U G44U | 1.02
135 | C52U G44C | 1.05
136 | C52U G44A | 1
137 | C52A U18G | 0.82
138 | C52A U18C | 0.93
139 | C52A U18A | 0.93
140 | G50C G54U | 0.32
141 | G50C G54C | 0.1
142 | G50C G54A | 0.15
143 | G51A U18C | 0.46
144 | G51A U18G | 0.64

Row | Variant | self-cleavage
145 | G51A U18A | 0.62
146 | C52A G13U | 0.03
147 | C52A G13C | 0.04
148 | C52A G13A | 0.08
149 | C52G U18G | 0.86
150 | C52G U18C | 0.93
151 | C52G U18A | 0.91
152 | C52U U37A | 0.84
153 | C52U U37C | 1.07
154 | C52U U37G | 1.06
155 | C52U G42U | 0.13
156 | C52U G42A | 0.91
157 | C52U G42C | 0.39
158 | C52A G19C | 0.08
159 | C52A G19U | 0.2
160 | C52A G19A | 0.42
161 | G51A G54U | 0.83
162 | G51A G54C | 0.95
163 | G51A G54A | 0.85
164 | G50U U18C | 0.97
165 | G50U U18A | 0.89
166 | G50U U18G | 0.8
167 | C52G G30A | 0.06
